T1: C3aR1 (Homo sapiens, UniProt Q16581)
T1 sequence (Q16581 1-482): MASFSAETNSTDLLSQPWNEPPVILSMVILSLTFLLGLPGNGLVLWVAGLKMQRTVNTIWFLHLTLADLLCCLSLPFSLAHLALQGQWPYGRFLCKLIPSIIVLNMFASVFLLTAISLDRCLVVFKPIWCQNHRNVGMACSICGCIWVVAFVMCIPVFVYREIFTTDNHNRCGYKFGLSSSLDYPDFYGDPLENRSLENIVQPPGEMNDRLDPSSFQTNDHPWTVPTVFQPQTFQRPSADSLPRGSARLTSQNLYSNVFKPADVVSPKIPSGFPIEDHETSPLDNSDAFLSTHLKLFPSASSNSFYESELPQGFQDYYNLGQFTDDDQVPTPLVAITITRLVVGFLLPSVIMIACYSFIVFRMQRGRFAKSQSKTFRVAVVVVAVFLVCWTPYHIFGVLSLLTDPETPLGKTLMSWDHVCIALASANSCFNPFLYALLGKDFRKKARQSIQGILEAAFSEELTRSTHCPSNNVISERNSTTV

T2: Complement C3a receptor 1 (C3aR1) fused to Rluc8 on the C-terminus (UniProt Q16581)
T2 sequence: T1 sequence (Q16581 1-482)


Legend:
C3aR1 [1] = target: T1, C3aR1; experiment: C3aR1 G protein dissociation BRET assay; format: cell-based
In short: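 HEK293T co-transfected 1:1:1:1 with Gα-Rluc8, Gβ1, GFP2-Gγ and C3aR1, repeated for each Gα subtype (i, o, z, s, olf, q, 11–15). Cells plated overnight in DMEM with 1% dialyzed FBS. Test compound (3×) added in duplicate in HBSS/20 mM HEPES/0.1% BSA/0.01% ascorbic acid, pH 7.4, for 60 min at 37 °C. Coelenterazine 400a (5 μM final) added for 15 min; read at 400/515 nm. GFP2/Rluc8 ratio fitted by log(agonist)-response; three independent experiments, mean and SEM.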

3T3-L1 cells = experiment: Fluo-4 calcium influx assay in 3T3-L1 cells; format: cell-based
In short: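 3T3-L1 cells plated at 60% confluency on collagen-coated chamber slides. Next day, medium replaced with HBSS and cells loaded with 2.5 μM Fluo-4 AM for 30 min. Single cells imaged every second for 3 min, with treatment added at 30 s; UTP served as positive control. AUC over the first 60 s taken after background removal, with each cell normalised to its basal intensity. Values were normalised to control and rescaled to 0–1.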

C3aR1 [2] = target: T1, C3aR1; experiment: Gi/o-mediated cAMP inhibition Glosensor assay; format: cell-based
C3aR1 [3] = target: T1, C3aR1; experiment: C3aR1 β-arrestin1 recruitment BRET assay; format: cell-based
In short: (§1)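 HEK293T co-transfected 1:3:15 with C-terminal Rluc8-tagged C3aR1, GRK2 and N-terminal Venus-β-arrestin1 or Venus-β-arrestin2, then plated overnight in DMEM with 1% dialyzed FBS. Cells washed, then test compound (3×) added in HBSS/HEPES buffer, pH 7.4. Coelenterazine h (5 μM final) added 15 min before reading at 485/530 nm, at time points up to 60 min, 37 °C. Net BRET was Venus/Rluc8 corrected against wells lacking Venus-arrestin, plotted against concentration.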

3T3-L1 adipocytes = experiment: Lipolysis; format: cell-based; conditions: 30 min or 3 h incubation
In short: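 3T3-L1 cells differentiated with insulin-containing medium and used 8–9 days after induction. Serum-starved in KRH buffer, then given ISO 50 nM plus test compound (10 nM to 1 μM) for 30 min or 3 h. Medium heat-inactivated at 60 °C for 20 min, then glycerol measured colorimetrically at 540 nm. Glycerol normalised to Bradford protein and expressed as fold over control in the same experiment. One-way ANOVA with Tukey.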

C3aR1 [4] = target: T1, C3aR1; experiment: ELISA surface expression; format: cell-based
C3aR1 [5] = target: T1, C3aR1; experiment: C3aR1 β-arrestin2 recruitment BRET assay; format: cell-based
In short: as §1

[6] = target: T2, Complement C3a receptor 1 (C3aR1) fused to Rluc8 on the C-terminus

| fold more potent to cause G protein dissociation compared to C3a63-77 (C3aR1 [1]; Gi/o/z subtypes) [fold] | G protein dissociation at Gs, Gq or G12/13 subtypes (C3aR1 [1]; full screen panel of Gα proteins) | activity in FSK-induced Gi/o-mediated cAMP inhibition (C3aR1 [2]) | β-arrestin1 recruitment potency compared to C3a63-77 (C3aR1 [3]) | β-arr2-dependent C3aR1 internalization compared to C3a63-77 (C3aR1 [4]) | β-arrestin2 recruitment potency compared to C3a63-77 (C3aR1 [5]) | recruitment of Venus-β-arrestin1 to C3aR1-Rluc8 by BRET, EC50 of the agonist [6] [nM] | recruitment of Venus-β-arrestin2 to C3aR1-Rluc8 by BRET, EC50 of the agonist [6] [nM] | Molecule | G protein dissociation activity across Gi/o/z subtypes (C3aR1 [1]; all tested Gi/o/z subtypes) | induction of calcium influx by the compound alone (3T3-L1 cells) | potentiation of adrenergic (ISO)-induced lipolysis (3T3-L1 adipocytes) |
| --- | --- | --- | --- | --- | --- | --- | --- | --- | --- | --- | --- |
| ~10 | no activity | shows agonist activity | more potent than C3a63-77 | more potent and efficacious | more potent than C3a63-77 | – | – | NC(N)=NCCC[C@H](NC(=O)COCC(c1ccccc1)c1ccccc1)C(=O)O [SB290157] | robust C3aR1 G protein dissociation agonist activity | does not induce calcium influx | did not potentiate |
| – | – | – | – | – | – | 191 | 542 | TLQPPASSRRRHFHHALPPAR [mouse TLQP-21] | – | – | – |
| – | – | – | – | – | – | – | 3180 | TLQPPSALRRRHYHHALPPSR [human TLQP-21] | – | – | – |
